Source: PubChem BioAssay (Johns Hopkins Ion Channel Center)
TRPC4 potent: allosterically enhances the mouse TRPC4 cation channel; HEK293 TRPC4beta/mu-opioid, DAMGO EC20, Fluo-4 Ca2+ flux; active compounds read high; B-score at 10 µM; actives 0.42% (n = 310,000); AID 2227;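 active = B-score of calcium response area above 5 SD of library B-scores, with initial fluorescence ratio within 5 SD of library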;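 also: B-score of integrated fluorescence ratio over time as area under calcium response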
Target sequence (Q9QUQ5 whole entry, looked up): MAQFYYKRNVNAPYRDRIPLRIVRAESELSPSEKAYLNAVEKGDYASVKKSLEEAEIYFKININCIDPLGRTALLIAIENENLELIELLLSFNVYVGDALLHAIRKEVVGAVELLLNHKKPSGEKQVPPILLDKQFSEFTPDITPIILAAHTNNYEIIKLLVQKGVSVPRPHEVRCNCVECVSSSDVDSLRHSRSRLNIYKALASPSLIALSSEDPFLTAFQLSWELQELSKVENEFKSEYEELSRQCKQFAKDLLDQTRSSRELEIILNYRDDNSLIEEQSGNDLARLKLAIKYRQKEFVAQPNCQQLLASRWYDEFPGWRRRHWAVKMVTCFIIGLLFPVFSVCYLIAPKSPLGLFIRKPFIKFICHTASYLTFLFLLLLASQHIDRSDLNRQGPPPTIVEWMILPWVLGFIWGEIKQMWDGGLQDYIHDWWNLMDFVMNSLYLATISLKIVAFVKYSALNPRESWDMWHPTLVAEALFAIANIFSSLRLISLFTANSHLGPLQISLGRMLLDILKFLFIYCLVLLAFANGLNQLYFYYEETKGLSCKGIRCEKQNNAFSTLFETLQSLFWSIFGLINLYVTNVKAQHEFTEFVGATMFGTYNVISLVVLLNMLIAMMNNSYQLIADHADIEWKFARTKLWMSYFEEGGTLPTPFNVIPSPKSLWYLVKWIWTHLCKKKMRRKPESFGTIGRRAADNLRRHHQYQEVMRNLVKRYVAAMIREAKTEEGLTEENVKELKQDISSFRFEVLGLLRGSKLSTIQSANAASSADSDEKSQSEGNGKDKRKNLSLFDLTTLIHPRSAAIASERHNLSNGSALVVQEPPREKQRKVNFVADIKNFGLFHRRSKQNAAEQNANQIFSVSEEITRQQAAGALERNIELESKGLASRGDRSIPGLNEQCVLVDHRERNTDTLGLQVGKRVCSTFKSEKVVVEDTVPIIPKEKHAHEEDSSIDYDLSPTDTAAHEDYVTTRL
TRPC4 act: activators of mouse TRPC4 channel | HEK293 TRPC4beta/mu-opioid, Fluo4 calcium fluorescence; active compounds read high | Q9QUQ5 | B-score at 10 µM | AID 2237 | actives 0.49% (n = 310,000);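 active = B-score above 5 SD of library B-scores, and initial fluorescence ratio not above library mean plus 5 SD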;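 also: positive B-score marks a calcium rise read as TRPC4 activation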
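System – HEK293 cells stably co-expressing mouse TRPC4beta and mu-opioid receptor · Signal – Fluo4 calcium-sensitive dye fluorescence, kinetic, 1 Hz baseline · Benchmarks – buffer (low) and maximal DAMGO (high) · Read-out – B score of integrated fluorescence ratio per well · Incubation – dye loading 45 min room temperature, 110 s kinetic read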
TRPC6 act: activators of mouse TRPC6 channel; HEK293-TRPC6 membrane potential dye fluorescence; active compounds read high; actives 0.13% (n = 310,000); B-score at 10 µM; Q61143; AID 2550;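 active = B-score of the integrated fluorescence ratio above library mean plus 3 SD, and starting fluorescence ratio within library mean plus 5 SD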;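 also: higher score means more depolarization so channel activation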
TRPC4 inh: TRPC4 (mouse) channel inhibition; B-score at 10 µM; AID 2247; HEK293 TRPC4beta/mu-opioid, DAMGO-evoked Fluo4 calcium flux; active compounds read low; actives 0.39% (n = 300,000);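 active = B-score over 3 SD under the library average, no early fluorescence shift, positive overall ratio signal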
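Material: HEK293 cells with stable TRPC4beta plus mu-opioid receptor expression / Probe or stimulus: DAMGO in two steps, submaximal then maximal / Compound: single concentration per test compound / Technique: kinetic Fluo4 fluorescence imaging of calcium influx / Read-out: per-well B score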
TRPC6 inh: mouse TRPC6 channel inhibition. Q61143. HEK293-TRPC6, membrane potential dye, ACh-evoked depolarization; active compounds read low. B-score at 10 µM. actives 1.1% (n = 310,000). AID 2553;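 active = B-score under library mean minus 3 SD, initial fluorescence not abnormally high, positive integrated signal ratio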;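 also: B-score derived from integrated fluorescence ratio over the kinetic read; more negative B-score means stronger inhibition of depolarization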
The depositor's hits bear a star; i = inactive. A selection: hits, their analogues and other compounds. The true share with any hit is near 2.3%.

SMILES | TRPC4 potent | TRPC4 act | TRPC6 act | TRPC4 inh | TRPC6 inh
COc1cc2ncc(S(=O)(=O)c3ccccc3)c(N3CCCC(C)C3)c2cc1OC (stereo not drawn) | i | i | i | i | i
CCc1ccc(S(=O)(=O)/N=C2\C=C(Nc3cccc(C(=O)O)c3)C(=O)c3ccccc32)cc1 | i | i | i | -8* | i
COc1ccc(-c2cc(C(=O)Nc3cc(C)on3)c3ccccc3n2)c(OC)c1 | i | i | i | i | i
CCCOc1ccc(C(=O)NCC(c2cccs2)N(C)C)cc1OC (stereo not drawn) | i | i | i | i | i
Cn1c(-c2ccccc2)cnc1NCc1ccc(F)cc1 | i | i | i | -7* | i
O=C(Nc1ccccc1)Oc1ccc[nH]c1=O | i | i | i | i | i
S=C(NCCCN1CCOCC1)N1CCN(c2cccc(Cl)c2)CC1 | i | i | i | i | i
CC1CCCN(S(=O)(=O)c2ccc(NC(=O)C3CCN(C(=O)c4ccco4)CC3)cc2)C1 (stereo not drawn) | i | 60* | i | i | i
C#Cc1cccc(C(=O)NC2CCCN(C3Cc4ccccc4C3)C2)c1 (stereo not drawn) | i | 188* | i | i | i
NC1=NC[C@H](CC2CCCCC2)N1CCc1cc(C(F)(F)F)cc(C(F)(F)F)c1 | i | 67* | i | i | i
CCN(CC)CCN(C(=O)CN1C(=O)c2ccccc2C1=O)c1nc2cc3c(cc2s1)OCO3 | i | i | i | i | -8.7*
CCCCOC(=O)c1ccc(NC(=O)c2ccccc2OC)cc1 | i | i | i | i | i
COc1ccc(NC(=O)CS(=O)CC(=O)Nc2cccc3cccnc23)cc1 (stereo not drawn) | i | i | i | i | i
CCOC(=O)Nc1ccc2c(c1)N(C(=O)CCN1CCN(C)CC1)c1ccccc1S2 | i | i | i | i | i
COc1cccc(CN2CCNC(=O)C2CC(=O)N(C)CCc2ccccn2)c1OC (stereo not drawn) | i | 93* | i | i | i
CN(C)C(CNC(=S)Nc1ccc(F)cc1)c1cccnc1 (stereo not drawn) | i | 80* | i | i | i
O=C(Cc1ccccc1F)NC1CCCN(Cc2ccc(Cl)cc2)C1 (stereo not drawn) | i | 44* | i | i | i
CC(=O)Cn1ncc(N2CCOCC2)c(Cl)c1=O | i | i | i | i | i
CCOc1cc(N2CCOCC2)c(OCC)cc1NC(=O)CC12CC3CC(CC(C3)C1)C2 | 10* | i | i | i | i
CC12CCCC[C@@H]1CCC1C2CCC2(C)C1CC[C@@]2(O)CNCCO (stereo partly drawn) | i | i | i | i | i
FC(F)(F)c1cc(-c2ccccc2)nc(N2CCCCCC2)n1 | i | i | i | i | i
COC(=O)c1ccccc1NC(=O)CCC(=O)N1CC(C)Oc2ccc(C)cc21 (stereo not drawn) | i | i | i | -8* | i
S=c1[nH]nc(-c2cc3c(s2)-c2ccccc2CC3)o1 | i | i | i | -6* | i
O=c1[nH]c(-[n+]2ccc3ccccc3c2)c(/C=N/N=C(\[O-])c2ccccc2)s1 | i | i | i | -6* | i
NC(=S)N/N=C1/CCSc2ccc3ccccc3c21 | 17* | i | i | i | i
SMILES | TRPC4 potent | TRPC4 act | TRPC6 act | TRPC4 inh | TRPC6 inh
COc1cc(OC)cc(-n2nnnc2SCC(=O)N2CCCC2)c1 | i | i | i | i | i
CC(=O)c1ccc(N2CCN(C(=O)CCS(=O)(=O)c3ccc4c(c3)NC(=O)CS4)CC2)cc1 | 17* | i | i | i | i
CSc1nsc(NC(=O)Cc2ccccc2)n1 | i | i | i | -6* | i
Cc1cc(Br)ccc1OCCn1ccnc1 | i | 116* | i | i | i
CC1=NN(c2ccccc2)C(=O)/C1=C\c1c(C)[nH]n(-c2ccccc2)c1=O | i | i | i | i | i
CC(C)(C)C(=O)Nc1sc2c(c1C#N)CCN(Cc1ccccc1)C2 | i | i | 13* | i | i
O=c1c(Cc2ccccc2)c(O)ccn1CCc1cnc[nH]1 | i | 129* | i | i | i
O=C1c2cccnc2C(=O)N1Cc1ccc(S(=O)(=O)N2CCOc3ccc(Cl)cc32)cc1 | i | i | i | i | i
COc1ccc(S(=O)(=O)Nc2ncccc2C)c2ccccc12 | 11* | i | i | i | i
CN[C@@H]1[C@H](O)[C@H](NC)[C@H]2O[C@@]3(O)C(=O)C[C@@H](C)O[C@H]3O[C@@H]2[C@H]1O | i | i | i | i | i
CC(=O)Nc1cccc(NS(=O)(=O)c2cn(C)c(=O)n(C)c2=O)c1 | i | i | i | i | i
Cc1ccccc1CSCCNC(=O)COc1ccc(Cl)cc1 | i | i | i | i | i
COc1ccccc1NC(=O)CSc1nnnn1-c1ccc(C(=O)O)cc1 | i | i | i | i | i
CCOC(=O)Cn1c(=O)oc2cc(S(=O)(=O)N(C)c3cccc(C)c3)ccc21 | i | i | i | i | i
O=C(Cc1ccccc1)Nc1ccccc1Sc1ccccc1 | i | i | i | -6* | i
CCOC(=O)c1sc2nc(CSc3ccccc3)nc(NCCN(C)C)c2c1C | i | i | i | -5* | i
CCN(CC)CCN1C(=O)c2ccccc2NC1c1ccc(F)cc1 (stereo not drawn) | i | i | i | i | i
Cc1cc(NC(=O)c2cccs2)ncc1NC(=O)C(C)C | i | i | i | i | i
CC(C)(C)OC(=O)C(C)(C)Sc1nnc(N)s1 | i | i | i | i | i
CCN(C(=O)COC(=O)c1cc2c(s1)CCCCC2)C1CCS(=O)(=O)C1 (stereo not drawn) | i | i | i | i | i
CN(C)S(=O)(=O)c1cccc(NC(=O)c2ccc3nccnc3c2)c1 | i | i | i | i | i
O=C(O)C1CCCCC1C(=O)NCCc1ccc(F)cc1 (stereo not drawn) | 10* | i | i | i | i
C=CCN(c1ccccc1)S(=O)(=O)c1cccc(C(=O)N2CCCC2)c1 | i | i | i | i | i
Cc1cccc(-c2nnc(SCC(=O)NC3CC3)n2C)c1 | i | i | i | i | i
CC(C)c1ccc(NC(=O)N(CCc2nc3ccccc3[nH]2)C2CCCC2)cc1 | i | 75* | i | -7* | i
